According to ChEMBL document CHEMBL1144841, “Discovery of a novel indole series of EP1 receptor antagonists by scaffold hopping” (Bioorg Med Chem Lett, 2008):
Blank lines part the entries; values can stand above or below the compound they belong to.

What was measured:
[1] = molecular target: T1, Prostaglandin E2 receptor EP1 subtype (Homo sapiens, UniProt P34995); test: Antagonist activity against human EP1 receptor expressed in CHOK1 cells assessed as inhibition of PGE2-induced intracellular calcium mobilization by FLIPR assay; type: functional, cell-based, CHO-K1
T1 sequence (P34995 whole entry): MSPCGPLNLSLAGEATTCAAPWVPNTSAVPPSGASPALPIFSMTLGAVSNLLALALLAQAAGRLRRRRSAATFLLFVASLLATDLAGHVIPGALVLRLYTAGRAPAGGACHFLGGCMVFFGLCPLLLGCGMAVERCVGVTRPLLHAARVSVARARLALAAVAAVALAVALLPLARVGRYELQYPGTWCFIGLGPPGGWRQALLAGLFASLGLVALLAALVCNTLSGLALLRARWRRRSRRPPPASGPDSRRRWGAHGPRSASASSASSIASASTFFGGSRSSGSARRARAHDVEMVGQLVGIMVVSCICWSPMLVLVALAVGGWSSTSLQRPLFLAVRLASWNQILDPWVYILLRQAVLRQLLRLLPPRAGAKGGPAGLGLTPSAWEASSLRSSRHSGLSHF

[2] = molecular target: T1, Prostaglandin E2 receptor EP1 subtype; test: Displacement of [3H]PGE2 from human EP1 receptor expressed in CHOK1 cells; type: cell-based, CHO-K1
How it was run: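 Membranes from CHO-K1 cells stably transfected with human EP1 cDNA were incubated with competing compound and [3H]-PGE2 (3 nM final) for 30 min at 30 °C. Bound radioactivity was counted by liquid scintillation. Values are means of at least three experiments.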

Thromboxane A2 receptor = molecular target: T2, Thromboxane A2 receptor (Homo sapiens, UniProt P21731); test: Antagonist activity against TP receptor by FLIPR assay; type: functional
T2 sequence (P21731 whole entry): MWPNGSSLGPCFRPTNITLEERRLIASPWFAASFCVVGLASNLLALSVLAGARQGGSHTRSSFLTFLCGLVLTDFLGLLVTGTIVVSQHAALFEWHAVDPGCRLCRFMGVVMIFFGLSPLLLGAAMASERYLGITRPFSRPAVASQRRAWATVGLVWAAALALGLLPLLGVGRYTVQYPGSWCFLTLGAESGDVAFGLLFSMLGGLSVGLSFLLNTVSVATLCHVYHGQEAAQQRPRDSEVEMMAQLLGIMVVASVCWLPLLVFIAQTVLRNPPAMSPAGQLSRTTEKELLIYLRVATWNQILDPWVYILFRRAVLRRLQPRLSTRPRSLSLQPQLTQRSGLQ

[3] = molecular target: T3, Prostaglandin E2 receptor EP3 subtype (Homo sapiens, UniProt P43115); test: Antagonist activity against EP3 receptor by FLIPR assay; type: functional
T3 sequence (P43115 whole entry): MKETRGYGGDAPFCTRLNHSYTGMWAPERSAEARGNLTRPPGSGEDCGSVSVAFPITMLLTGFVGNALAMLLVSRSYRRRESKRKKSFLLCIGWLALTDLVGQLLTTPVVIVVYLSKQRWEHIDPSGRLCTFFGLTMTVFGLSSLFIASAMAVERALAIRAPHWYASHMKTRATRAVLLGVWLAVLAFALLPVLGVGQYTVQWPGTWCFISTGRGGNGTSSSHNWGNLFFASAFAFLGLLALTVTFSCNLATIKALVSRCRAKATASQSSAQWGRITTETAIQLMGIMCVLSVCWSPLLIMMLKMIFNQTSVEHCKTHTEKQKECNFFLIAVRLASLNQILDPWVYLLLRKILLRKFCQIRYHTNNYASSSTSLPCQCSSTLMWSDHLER

Liver [4] = test: Metabolic stability assessed as intrinsic clearance in human liver microsome; type: ADME; details: microsomes
How it was run: (§1)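 Intrinsic clearance was measured in liver microsomes and expressed as mL/min/g liver. Values come from a single experiment.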

Liver [5] = test: Metabolic stability assessed as intrinsic clearance in rat liver microsome; type: ADME; details: microsomes; how it was run: as §1
[6] = Ratio of drug level in brain to blood in complete Freund's adjuvant-induced hypersensitivity rat; type: ADME, tissue-based
Rattus norvegicus [7] = test: Drug level in complete Freund's adjuvant-induced hypersensitivity rat blood at 10 mg/kg, po; type: ADME, organism-based; design: dose 10 mg/kg, route oral; details: in vivo, read-out: Drug uptake
How it was run: (§2)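 Blood was sampled from the rats in the CFA hypersensitivity efficacy study, seven per dose group, and analysed by bioanalysis. Rats were dosed orally at 1, 3 and 10 mg/kg.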

Rattus norvegicus [8] = test: Drug level in complete Freund's adjuvant-induced hypersensitivity rat blood at 3 mg/kg, po; type: ADME, organism-based; design: dose 3 mg/kg, route oral; details: in vivo, read-out: Drug uptake; how it was run: as §2
Rattus norvegicus [9] = test: Drug level in complete Freund's adjuvant-induced hypersensitivity rat blood at 1 mg/kg, po; type: ADME, organism-based; design: dose 1 mg/kg, route oral; details: in vivo, read-out: Drug uptake; how it was run: as §2
Rattus norvegicus [10] = test: Inhibition of complete Freund's adjuvant-induced hypersensitivity in orally dosed rat; type: functional; details: po
How it was run: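 Rats with CFA-induced inflammatory hypersensitivity were dosed orally, seven per dose group, with celecoxib 10 mg/kg po as comparator. Readout was taken 1 h after dosing. ED50 was calculated from the dose-response, and significance was reported at p < 0.05, 0.01 and 0.001.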

Structure (SMILES): CC(C)Cc1cn(-c2nc(C(=O)O)co2)c2cc(Cl)ccc12
- Ki ([1]; read-out: Log Ki (converted)): 1 nM
- IC50 ([2]; read-out: Log IC50 (converted)): 7.94 nM

Structure (SMILES): O=C(O)c1csc(-n2cc(Cc3ccccc3)c3ccc(Cl)cc32)n1
- Ki ([1]; read-out: Log Ki (converted)): 63.1 nM
- IC50 ([2]; read-out: Log IC50 (converted)): 158 nM

Structure (SMILES): CC(C)(C)Cc1cn(-c2nc(C(=O)[O-])cs2)c2cc(Cl)ccc12.[Na+]
- CL (Liver [4]): 2.7 mL/min/g
- IC50 ([2]; read-out: Log IC50 (converted)): 31.6 nM
- CL (Liver [5]): 1.9 mL/min/g

Structure (SMILES): CC(C)Cc1cn(-c2ccccc2C(=O)O)c2cc(Cl)ccc12
- IC50 ([2]; read-out: Log IC50 (converted)): > 1000 nM

Structure (SMILES): Cc1c(CC(C)C)c2ccc(Cl)cc2n1-c1nc(C(=O)O)cs1
- IC50 ([2]; read-out: Log IC50 (converted)): 39.8 nM

Structure (SMILES): CC(C)Cc1cn(-c2cccc(C(=O)O)c2)c2cc(Cl)ccc12
- IC50 ([2]; read-out: Log IC50 (converted)): 631 nM

Structure (SMILES): CC(C)Cc1cn(CC(=O)O)c2cc(Cl)ccc12
- IC50 ([2]; read-out: Log IC50 (converted)): > 1000 nM

Structure (SMILES): CC(C)Cc1cn(-c2ccc(C(=O)O)s2)c2cc(Cl)ccc12
- IC50 ([2]; read-out: Log IC50 (converted)): 50.1 nM

Structure (SMILES): CC(C)(C)CCc1cn(-c2nc(C(=O)[O-])cs2)c2cc(Cl)ccc12.[Na+]
- Ki (Thromboxane A2 receptor): 79.4 nM
- Ki [3]: 398 nM
- CL (Liver [4]): 2.1 mL/min/g
- Ki ([1]; read-out: Log Ki (converted)): 3.98 nM
- IC50 ([2]; read-out: Log IC50 (converted)): 6.31 nM
- CL (Liver [5]): 1.3 mL/min/g

Structure (SMILES): CC(C)Cc1cn(-c2ncc(C(=O)O)s2)c2cc(Cl)ccc12
- IC50 ([2]; read-out: Log IC50 (converted)): 100 nM

Structure (SMILES): CCCc1cn(-c2nc(C(=O)[O-])cs2)c2cc(Cl)ccc12.[Na+]
- CL (Liver [4]): 1.3 mL/min/g
- IC50 ([2]; read-out: Log IC50 (converted)): 31.6 nM
- CL (Liver [5]): 11 mL/min/g

Structure (SMILES): CC(C)Cc1cn(-c2ccc(C(=O)[O-])o2)c2cc(Cl)ccc12.[Na+]
- Ki (Thromboxane A2 receptor): 398 nM
- Ki [3]: 501 nM
- CL (Liver [4]): 5.4 mL/min/g
- Ki ([1]; read-out: Log Ki (converted)): 1.26 nM
- IC50 ([2]; read-out: Log IC50 (converted)): 25.1 nM
- CL (Liver [5]): 35 mL/min/g

Structure (SMILES): CC(C)Cc1cn(-c2nc(C(=O)O)cs2)c2cc(C(F)(F)F)ccc12
- Ki [3]: 501 nM
- Ki ([1]; read-out: Log Ki (converted)): 0.0631 nM
- IC50 ([2]; read-out: Log IC50 (converted)): 12.6 nM

Structure (SMILES): CN(C)CCc1cn(-c2nc(C(=O)O)cs2)c2cc(Cl)ccc12
- IC50 ([2]; read-out: Log IC50 (converted)): > 1000 nM

Structure (SMILES): CC(C)Cc1cn(-c2cccc(C(=O)[O-])n2)c2cc(Cl)ccc12.[Na+]
- Kp [6]: 0.05
- concentration (Rattus norvegicus [7]): 6040 nM
- Ki [3]: 794 nM
- concentration (Rattus norvegicus [8]): 1230 nM
- concentration (Rattus norvegicus [9]): 440 nM
- CL (Liver [4]): 3.6 mL/min/g
- ED50 (Rattus norvegicus [10]): 2.17 mg/kg
- Ki ([1]; read-out: Log Ki (converted)): 20 nM
- IC50 ([2]; read-out: Log IC50 (converted)): 63.1 nM
- CL (Liver [5]): 4.3 mL/min/g

Structure (SMILES): CC(C)Cc1cn(Cc2nc(C(=O)O)cs2)c2cc(Cl)ccc12
- IC50 ([2]; read-out: Log IC50 (converted)): 6.31 nM

Structure (SMILES): CC(C)Cc1cn(-c2nc(C(=O)O)cs2)c2ccccc12
- Ki ([1]; read-out: Log Ki (converted)): 12.6 nM
- IC50 ([2]; read-out: Log IC50 (converted)): 158 nM

Structure (SMILES): O=C(O)c1csc(-n2ccc3ccc(Cl)cc32)n1
- IC50 ([2]; read-out: Log IC50 (converted)): > 1000 nM

Further lines, results first:

- Ki (Thromboxane A2 receptor): 31.6 nM
- Ki [3]: 316 nM
- CL (Liver [4]): 2.2 mL/min/g
- Ki ([1]; read-out: Ki): 0.5 nM
- IC50 ([2]; read-out: IC50): 6.3 nM
- CL (Liver [5]): 12 mL/min/g
Structure (SMILES): CC(C)Cc1cn(-c2nc(C(=O)[O-])cs2)c2cc(Cl)ccc12.[Na+]

- IC50 ([2]; read-out: Log IC50 (converted)): 251 nM
Structure (SMILES): O=C(O)c1csc(-n2cc(CC(F)(F)F)c3ccc(Cl)cc32)n1

- IC50 ([2]; read-out: Log IC50 (converted)): 39.8 nM
Structure (SMILES): CC(C)c1cn(-c2nc(C(=O)O)cs2)c2cc(Cl)ccc12

- IC50 ([2]; read-out: Log IC50 (converted)): > 1000 nM
Structure (SMILES): CN(C)Cc1cn(-c2nc(C(=O)O)cs2)c2cc(Cl)ccc12

- IC50 ([2]; read-out: Log IC50 (converted)): 39.8 nM
Structure (SMILES): CC(C)Cc1cn(-c2nc(C(=O)O)cs2)c2ccc(Cl)cc12

- IC50 ([2]; read-out: Log IC50 (converted)): 10 nM
Structure (SMILES): Cc1ccc2c(CC(C)C)cn(-c3nc(C(=O)O)cs3)c2c1

- IC50 ([2]; read-out: Log IC50 (converted)): 158 nM
Structure (SMILES): CC(C)Cc1cn(-c2nc(CC(=O)O)cs2)c2cc(Cl)ccc12

- IC50 ([2]; read-out: Log IC50 (converted)): 1000 nM
Structure (SMILES): CN(C)C(=O)c1cn(-c2nc(C(=O)O)cs2)c2cc(Cl)ccc12

- IC50 ([2]; read-out: Log IC50 (converted)): 100 nM
Structure (SMILES): CC(C)C(=O)c1cn(-c2nc(C(=O)O)cs2)c2cc(Cl)ccc12

- IC50 ([2]; read-out: Log IC50 (converted)): 39.8 nM
Structure (SMILES): CC(C)Cc1cn(-c2nc(C(=O)O)cs2)c2cc(F)ccc12

- Ki (Thromboxane A2 receptor): 50.1 nM
- Ki [3]: 398 nM
- Ki ([1]; read-out: Log Ki (converted)): 0.2 nM
- IC50 ([2]; read-out: Log IC50 (converted)): 3.98 nM
Structure (SMILES): CC(C)Cc1cn(-c2nc(C(=O)O)cs2)c2cc(Br)ccc12

- IC50 ([2]; read-out: Log IC50 (converted)): 126 nM
Structure (SMILES): CCc1cn(-c2nc(C(=O)O)cs2)c2cc(Cl)ccc12
